The target of assay [1] is Mitogen-activated protein kinase 10 (Rattus norvegicus) (UniProt P49187). As to the kind of experiment: Inhibition of rat c-Jun N-terminal kinase-3 at 30 uM. In a few lines: (§1)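 Kinase activity assayed with ATP at 100 µM, deliberately higher than usual assay ATP levels because the inhibitors are assumed ATP-competitive. Results are reported as percent inhibition of each kinase.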

The target of assay [2] is RAC-alpha serine/threonine-protein kinase (Homo sapiens) (UniProt P31749). Kind of assay: Inhibition of human Protein kinase B alpha at 30 uM. The gist of the method: as §1
For assay [3], the target named is Mitogen-activated protein kinase 14 (Homo sapiens) (UniProt Q16539). Kind of assay: Inhibition of human stress-activated protein kinase-2 alpha (p38 MAP-kinase) at 30 uM. In a few lines:
as §1

In assay [4] the target is Dual specificity mitogen-activated protein kinase kinase 1 (Homo sapiens) (UniProt Q02750). As to the kind of experiment: Inhibition of human Mitogen activated protein kinase kinase 1 (MEK1) at 30 uM. The gist of the method:
as §1

Assay [5] has as its target Protein kinase C alpha type (Homo sapiens) (UniProt P17252). As to the kind of experiment: Inhibition of human Protein kinase C alpha. The arrangement: concentration or dose not given beside the values. The settings on record: concentration not given here.
The target of assay [6] is cAMP-dependent protein kinase (PKA) (Homo sapiens) (UniProt P22694+P17612+P22612). Kind of assay: Inhibition of human cAMP-dependent protein kinase (PKA). The arrangement: concentration or dose not given beside the values. The settings on record: concentration not given here. The format is protein assay.
The target in assay [7] is Ca2+/calmodulin-dependent protein kinase II (CaM kinase II) (Rattus norvegicus) (UniProt P11275+P08413+P15791+P11730). Kind of assay: Inhibition of rat Calcium/calmodulin-dependent protein kinase type II at 30 uM. Format: protein assay. In a few lines:
as §1

Assay [8] concerns the target Glycogen synthase kinase-3 beta (Homo sapiens) (UniProt P49841). Kind of assay: Inhibition of human Glycogen synthase kinase-3 beta at 30 uM. In a few lines:
as §1

Assay [9] deals with Mitogen-activated protein kinase 8 (Homo sapiens) (UniProt P45983). Kind of assay: Inhibition of human c-Jun N-terminal kinase-1 alpha-1 at 30 uM. The gist of the method:
as §1

Assay [10] has as its target Mitogen-activated protein kinase 9 (Homo sapiens) (UniProt P45984). As to the kind of experiment: Inhibition of human c-Jun N-terminal kinase-2 alpha-2 at 30 uM. The gist of the method:
as §1

Assay [11] addresses Mitogen-activated protein kinase 1 (Homo sapiens) (UniProt P28482). As to the kind of experiment: Inhibition of human Mitogen-activated protein kinase 2 at 30 uM. The gist of the method: as §1
The target of assay [12] is Tyrosine-protein kinase Lck (Homo sapiens) (UniProt P06239). As to the kind of experiment: Inhibition of human lymphocyte protein tyrosine kinase Lck at 30 uM. In a few lines:
as §1

Assay [13] has as its target RAF proto-oncogene serine/threonine-protein kinase (Homo sapiens) (UniProt P04049). As to the kind of experiment: Inhibition of human RAF proto-oncogene serine/threonine-protein kinase at 30 uM. In a few lines: as §1
Assay [14] has as its target Rho-associated protein kinase 2 (Homo sapiens) (UniProt O75116). As to the kind of experiment: Inhibition of human Rho-dependent protein kinase-II at 30 uM.

Sequence of RAC-alpha serine/threonine-protein kinase (Homo sapiens) (P31749 whole entry): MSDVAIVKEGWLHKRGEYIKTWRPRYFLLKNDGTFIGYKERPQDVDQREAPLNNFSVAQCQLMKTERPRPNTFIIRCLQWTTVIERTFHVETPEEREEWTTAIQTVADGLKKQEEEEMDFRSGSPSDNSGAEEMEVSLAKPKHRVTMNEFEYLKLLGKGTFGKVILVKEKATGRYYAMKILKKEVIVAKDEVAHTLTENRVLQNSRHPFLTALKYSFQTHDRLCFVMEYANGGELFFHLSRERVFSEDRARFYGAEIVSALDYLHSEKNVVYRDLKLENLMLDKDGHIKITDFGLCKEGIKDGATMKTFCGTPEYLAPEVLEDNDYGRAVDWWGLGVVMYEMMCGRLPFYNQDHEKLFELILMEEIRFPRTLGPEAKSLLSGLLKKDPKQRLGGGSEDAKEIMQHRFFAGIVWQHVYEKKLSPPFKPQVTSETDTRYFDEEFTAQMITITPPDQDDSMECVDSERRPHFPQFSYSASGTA
Sequence of Dual specificity mitogen-activated protein kinase kinase 1 (Homo sapiens) (Q02750 whole entry): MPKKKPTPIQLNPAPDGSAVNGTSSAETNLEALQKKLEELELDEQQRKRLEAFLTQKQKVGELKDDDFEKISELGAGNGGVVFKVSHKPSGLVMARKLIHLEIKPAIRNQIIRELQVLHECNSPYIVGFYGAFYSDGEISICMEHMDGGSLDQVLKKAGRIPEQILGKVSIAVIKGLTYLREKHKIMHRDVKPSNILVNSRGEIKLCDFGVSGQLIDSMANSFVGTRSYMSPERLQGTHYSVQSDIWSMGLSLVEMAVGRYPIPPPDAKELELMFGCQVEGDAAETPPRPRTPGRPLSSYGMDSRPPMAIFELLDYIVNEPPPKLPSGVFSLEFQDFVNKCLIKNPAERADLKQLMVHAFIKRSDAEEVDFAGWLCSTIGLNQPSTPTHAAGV
Sequence of Mitogen-activated protein kinase 14 (Homo sapiens) (Q16539 whole entry): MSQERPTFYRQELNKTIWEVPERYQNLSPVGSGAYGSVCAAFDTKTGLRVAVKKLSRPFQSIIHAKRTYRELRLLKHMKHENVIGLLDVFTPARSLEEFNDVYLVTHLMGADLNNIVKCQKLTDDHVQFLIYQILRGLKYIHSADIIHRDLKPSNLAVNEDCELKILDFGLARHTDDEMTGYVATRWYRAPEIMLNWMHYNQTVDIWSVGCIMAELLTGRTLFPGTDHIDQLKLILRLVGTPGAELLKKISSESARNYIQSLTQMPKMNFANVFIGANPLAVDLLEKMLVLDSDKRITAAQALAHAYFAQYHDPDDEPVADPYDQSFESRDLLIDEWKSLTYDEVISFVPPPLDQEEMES
Sequence of Rho-associated protein kinase 2 (Homo sapiens) (O75116 whole entry, looked up): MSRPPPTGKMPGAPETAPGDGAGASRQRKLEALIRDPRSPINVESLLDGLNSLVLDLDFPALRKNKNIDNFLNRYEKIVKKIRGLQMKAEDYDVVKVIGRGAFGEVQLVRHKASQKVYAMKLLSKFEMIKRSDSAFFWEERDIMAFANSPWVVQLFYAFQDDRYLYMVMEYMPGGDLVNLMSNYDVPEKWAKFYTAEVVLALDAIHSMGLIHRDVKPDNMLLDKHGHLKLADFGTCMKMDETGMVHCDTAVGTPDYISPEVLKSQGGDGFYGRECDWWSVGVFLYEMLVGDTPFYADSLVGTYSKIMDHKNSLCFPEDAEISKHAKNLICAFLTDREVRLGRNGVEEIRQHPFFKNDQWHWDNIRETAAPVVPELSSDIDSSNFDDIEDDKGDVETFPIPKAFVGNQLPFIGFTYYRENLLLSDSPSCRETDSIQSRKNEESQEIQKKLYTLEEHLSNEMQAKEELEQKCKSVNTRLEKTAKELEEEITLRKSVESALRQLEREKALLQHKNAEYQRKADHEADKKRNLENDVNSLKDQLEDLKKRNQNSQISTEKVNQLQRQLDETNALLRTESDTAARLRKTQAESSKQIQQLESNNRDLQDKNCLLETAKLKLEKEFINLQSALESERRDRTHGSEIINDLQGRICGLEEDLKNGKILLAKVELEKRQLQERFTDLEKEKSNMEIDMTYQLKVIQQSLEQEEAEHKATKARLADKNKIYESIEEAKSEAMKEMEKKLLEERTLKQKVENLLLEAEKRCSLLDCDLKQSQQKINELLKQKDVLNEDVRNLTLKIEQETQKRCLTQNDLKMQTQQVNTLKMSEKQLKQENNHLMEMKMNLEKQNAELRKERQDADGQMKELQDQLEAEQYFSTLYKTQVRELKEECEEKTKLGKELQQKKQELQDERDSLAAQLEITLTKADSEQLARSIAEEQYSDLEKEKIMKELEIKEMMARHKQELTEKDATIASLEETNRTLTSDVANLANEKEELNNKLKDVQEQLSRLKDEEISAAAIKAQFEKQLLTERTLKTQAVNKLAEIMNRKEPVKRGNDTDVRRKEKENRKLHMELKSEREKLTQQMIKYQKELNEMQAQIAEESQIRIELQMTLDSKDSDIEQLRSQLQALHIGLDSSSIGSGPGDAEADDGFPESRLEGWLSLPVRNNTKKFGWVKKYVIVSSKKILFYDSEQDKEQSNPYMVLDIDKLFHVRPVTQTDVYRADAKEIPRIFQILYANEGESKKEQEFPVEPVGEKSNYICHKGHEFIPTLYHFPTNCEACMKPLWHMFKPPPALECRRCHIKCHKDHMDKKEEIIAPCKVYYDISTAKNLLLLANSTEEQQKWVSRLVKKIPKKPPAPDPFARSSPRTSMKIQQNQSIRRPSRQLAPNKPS
Sequence of Mitogen-activated protein kinase 10 (Rattus norvegicus) (P49187 whole entry): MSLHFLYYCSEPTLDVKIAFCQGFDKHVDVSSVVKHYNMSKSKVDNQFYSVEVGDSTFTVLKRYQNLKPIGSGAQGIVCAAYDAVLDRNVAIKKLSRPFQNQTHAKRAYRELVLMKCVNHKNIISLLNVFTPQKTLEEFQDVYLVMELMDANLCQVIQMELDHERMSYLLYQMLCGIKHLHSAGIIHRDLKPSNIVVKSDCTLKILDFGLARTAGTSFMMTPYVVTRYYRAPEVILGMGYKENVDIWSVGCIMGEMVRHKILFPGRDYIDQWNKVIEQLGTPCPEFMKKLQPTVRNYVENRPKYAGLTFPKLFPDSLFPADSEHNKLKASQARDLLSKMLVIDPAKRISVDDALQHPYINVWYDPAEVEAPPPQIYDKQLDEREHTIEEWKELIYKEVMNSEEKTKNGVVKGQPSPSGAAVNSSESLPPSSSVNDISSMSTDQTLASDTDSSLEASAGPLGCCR
Sequence of RAF proto-oncogene serine/threonine-protein kinase (Homo sapiens) (P04049 whole entry): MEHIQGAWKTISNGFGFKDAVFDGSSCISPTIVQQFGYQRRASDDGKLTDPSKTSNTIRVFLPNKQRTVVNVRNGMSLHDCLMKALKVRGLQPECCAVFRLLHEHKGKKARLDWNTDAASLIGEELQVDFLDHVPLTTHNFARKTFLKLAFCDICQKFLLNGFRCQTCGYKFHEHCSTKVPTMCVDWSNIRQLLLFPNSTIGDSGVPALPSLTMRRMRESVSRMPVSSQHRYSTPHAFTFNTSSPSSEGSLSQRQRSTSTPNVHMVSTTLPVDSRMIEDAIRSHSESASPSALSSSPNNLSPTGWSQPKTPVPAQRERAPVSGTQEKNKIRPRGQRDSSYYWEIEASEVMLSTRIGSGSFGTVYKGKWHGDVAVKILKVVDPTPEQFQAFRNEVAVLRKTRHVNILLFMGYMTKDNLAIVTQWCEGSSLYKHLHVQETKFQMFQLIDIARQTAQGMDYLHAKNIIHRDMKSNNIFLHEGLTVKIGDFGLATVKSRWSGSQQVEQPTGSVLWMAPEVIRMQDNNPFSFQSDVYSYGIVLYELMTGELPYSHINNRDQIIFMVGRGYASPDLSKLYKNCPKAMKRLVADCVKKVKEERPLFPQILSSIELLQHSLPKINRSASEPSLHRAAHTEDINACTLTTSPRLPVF
Sequence of Mitogen-activated protein kinase 8 (Homo sapiens) (P45983 whole entry): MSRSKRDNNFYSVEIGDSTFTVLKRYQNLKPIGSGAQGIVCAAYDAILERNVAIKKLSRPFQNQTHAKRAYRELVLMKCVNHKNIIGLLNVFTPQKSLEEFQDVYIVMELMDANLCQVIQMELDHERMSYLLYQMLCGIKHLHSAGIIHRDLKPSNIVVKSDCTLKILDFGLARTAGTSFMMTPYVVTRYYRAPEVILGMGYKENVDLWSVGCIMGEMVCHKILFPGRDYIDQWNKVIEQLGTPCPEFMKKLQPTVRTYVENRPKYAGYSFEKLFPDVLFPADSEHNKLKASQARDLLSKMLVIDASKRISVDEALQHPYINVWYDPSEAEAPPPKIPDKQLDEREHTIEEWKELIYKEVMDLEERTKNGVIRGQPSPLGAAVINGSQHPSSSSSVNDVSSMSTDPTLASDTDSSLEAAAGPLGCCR

The inhibition is the change of the read-out against control, counted positive when it falls. In the case of `c1ccc(C[n+]2c[nH]c3ncncc32)cc1`, the inhibition in assay [1] was 13%; in [2] it was 9%; in [3] it was 6%; in assay [4], 4%; in assay [5], 18%; in [6], 0%. Also, the inhibition in assay [7] stood at 7%; in [8] it was 13%; in assay [9], 0%; in [10], 4%; in assay [11], 7%; in [12], 7%. Also, the figures for the inhibition in [13] and in assay [14] were 10% and 7%, respectively.
As for `Fc1ccc(Sc2[nH]cnc3nccc2-3)cc1`, the inhibition in assay [1] worked out at 5%; in assay [2], 0%; in assay [3], 79%; in assay [4] it was 36%; in assay [5], 15%; in assay [6], 0%. Besides, the inhibition in assay [7] was 3%; in assay [8], 4%; in [9], 2%; in [10], 6%; in [11] it was 2%; in assay [12], 52%. The inhibition came out at 43% in assay [13] and 42% in assay [14].
With `Cn1cnc2c(Sc3ccc(F)cc3)ncnc21`, the inhibition in assay [1] came out at 9%; in [2] it was 0%; in [3], 38%; in assay [4], 6%; in [5], 7%; in assay [6], 1%. The inhibition amounted to 5% in assay [7]; 0% in assay [8]; 10% in assay [9]; 10% in [10]; 12% in [11]; 2% in assay [12]. Further, the inhibition came out at 12% in assay [13] and 6% in [14].
Regarding `Cn1c(C#CCCO)nc2c(Sc3ccccc3)ncnc21`, the inhibition was 0% in [1]; 33% in [2]; 3% in assay [3]; 0% in [4]; 18% in [5]; 0% in assay [6]. Also, the inhibition in [7] amounted to 10%; in assay [8] it was 0%; in [9], 0%; in assay [10] it was 0%; in assay [11], 0%; in assay [12], 11%. The inhibition in assay [13] and in assay [14] was 0% each time.
Regarding `Cn1cnc2c(SCc3ccc(F)cc3)ncnc21`, the inhibition in [1] was determined as 9%; in assay [2], 11%; in assay [3], 21%; in assay [4], 7%; in assay [5] it was 12%; in assay [6], 0%. Also, the inhibition in assay [7] was found to be 5%; in assay [8] it was 14%; in assay [9] it was 10%; in assay [10], 6%; in assay [11], 8%; in assay [12], 5%. Moreover, the inhibition in assay [13] worked out at 16%; in [14], 6%.
As to `Nc1ncnc2ncn(Cc3ccc(F)cc3)c12`, the inhibition in [1] is 25%; in [2], 0%; in assay [3], 8%; in assay [4], 8%; in assay [5], 14%; in [6], 7%. In addition, the inhibition in assay [7] turned out to be 8%; in [8] it was 0%; in assay [9], 4%; in assay [10] it was 7%; in [11], 5%; in [12], 0%. In addition, the figures for the inhibition in [13] and in assay [14] were 28% and 6%, respectively.
As to `CSc1ccc(-c2nc3c(Sc4ccc(F)cc4)ncnc3n2C)cc1`, the inhibition in [1] turned out to be 3%; in assay [2], 0%; in assay [3], 15%; in assay [4], 4%; in assay [5] it was 0%; in assay [6], 0%. Also, the inhibition in [7] came to 7%; in [8] it was 5%; in [9], 3%; in assay [10], 5%; in [11], 0%; in assay [12], 1%. The inhibition in assay [13] was determined as 1%; in assay [14] it was 0%.
For the molecule `Cn1c(-c2ccc([S+](C)[O-])cc2)nc2c(Sc3ccc(F)cc3)ncnc21` (stereo not given), the inhibition is 10% in assay [1]; 10% in assay [2]; 44% in assay [3]; 1% in assay [4]; 15% in assay [5]; 4% in assay [6]. The inhibition in assay [7] amounted to 12%; in assay [8], 4%; in assay [9], 0%; in assay [10], 1%; in assay [11] it was 0%; in assay [12], 30%. Further, the inhibition is 4% in assay [13] and 0% in assay [14].
Consider `COc1ncnc2ncn(Cc3ccc(F)cc3)c12`, for which the inhibition in [1] came out at 30%; in assay [2], 0%; in assay [3], 8%; in assay [4], 3%; in assay [5], 7%; in assay [6], 7%. Moreover, the inhibition in [7] was found to be 2%; in assay [8], 5%; in [9], 0%; in assay [10], 0%; in assay [11], 3%; in assay [12], 0%. The results for the inhibition in [13] and in assay [14] were 9% and 1%, respectively.
`Cn1c(-c2ccccc2)nc2c(Sc3ccccc3)ncnc21`: the inhibition was determined as 12% in assay [1]; 42% in assay [2]; 44% in assay [3]; 4% in assay [4]; 13% in [5]; 3% in assay [6]. Further, the inhibition is 1% in assay [7]; 0% in assay [8]; 0% in assay [9]; 0% in assay [10]; 0% in [11]; 5% in assay [12]. In addition, the inhibition in assay [13] came to 12%; in assay [14], 1%.
As for `c1ccc(Cn2cnc3c(Sc4ccccc4)ncnc32)cc1`, the inhibition in assay [1] came out at 0%; in assay [2], 1%; in [3], 64%; in assay [4] it was 6%; in assay [5], 0%; in assay [6], 0%. The inhibition amounted to 3% in assay [7]; 1% in assay [8]; 0% in assay [9]; 0% in assay [10]; 0% in assay [11]; 0% in [12]. Further, the inhibition turned out to be 0% in [13] and 1% in [14].
Turning to `Cn1c(Br)nc2c(Sc3ccccc3)ncnc21`, the inhibition in assay [1] came to 0%; in [2], 1%; in assay [3] it was 23%; in assay [4], 0%; in [5], 5%; in assay [6] it was 0%. In addition, the inhibition was found to be 0% in [7]; 19% in assay [8]; 0% in [9]; 0% in assay [10]; 0% in assay [11]; 23% in assay [12]. The inhibition in assay [13] and in [14] was 0% each time.
For `Fc1ccc(Sc2ncnc3c2ncn3Cc2ccccc2)cc1`, the inhibition in [1] came out at 0%; in [2] it was 1%; in [3] it was 64%; in assay [4] it was 4%; in assay [5] it was 0%; in assay [6] it was 0%. Further, the inhibition was found to be 0% in [7]; 0% in [8]; 0% in [9]; 0% in assay [10]; 0% in assay [11]; 16% in [12]. Moreover, the results for the inhibition in [13] and in assay [14] were 0% and 5%, respectively.
Regarding `Fc1ccc(CSc2[nH]cnc3ncnc2-3)cc1`, the inhibition was 12% in assay [1]; 6% in assay [2]; 29% in assay [3]; 0% in assay [4]; 4% in [5]; 3% in assay [7]. Moreover, the inhibition in assay [8] stood at 0%; in assay [9], 0%; in assay [10] it was 0%; in assay [11], 5%; in assay [12] it was 16%; in [13], 47%. Further, the inhibition in assay [14] was 18%.

The values above are taken from ChEMBL document CHEMBL1141882, “Synthesis and biological testing of purine derivatives as potential ATP-competitive kinase inhibitors” (J Med Chem, 2005).
